According to ChEMBL document CHEMBL3808312, “Bioactive Constituents of Glycyrrhiza uralensis (Licorice): Discovery of the Effective Components of a Traditional Herbal Medicine” (J Nat Prod, 2016):
Active and inactive are the calls of the source. The rule behind the calls is not given here.

Experiments:
SW480 [1] = test: (§1) Inhibition of NFkappaB transcription in human SW480 cells at by luciferase reporter gene assay; format: cell-based
In short: (§2)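 SW480 cells (RPMI1640) stably transfected with an NF-κB luciferase reporter. […] MG132 positive control.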

[2] = as §1; format: cell-based; in short: as §2
SW480 [3] = test: Inhibition of NFkappaB transcription in human SW480 cells at 10 uM by luciferase reporter gene assay; format: cell-based; in short: as §2
[4] = target: T1, Tyrosine-protein phosphatase non-receptor type 1 (Homo sapiens) (UniProt P18031); test: Inhibition of recombinant human PTP1B assessed as hydrolysis of p-nitrophenyl phosphate at 25 uM after 30 mins relative to control
T1 sequence (whole entry): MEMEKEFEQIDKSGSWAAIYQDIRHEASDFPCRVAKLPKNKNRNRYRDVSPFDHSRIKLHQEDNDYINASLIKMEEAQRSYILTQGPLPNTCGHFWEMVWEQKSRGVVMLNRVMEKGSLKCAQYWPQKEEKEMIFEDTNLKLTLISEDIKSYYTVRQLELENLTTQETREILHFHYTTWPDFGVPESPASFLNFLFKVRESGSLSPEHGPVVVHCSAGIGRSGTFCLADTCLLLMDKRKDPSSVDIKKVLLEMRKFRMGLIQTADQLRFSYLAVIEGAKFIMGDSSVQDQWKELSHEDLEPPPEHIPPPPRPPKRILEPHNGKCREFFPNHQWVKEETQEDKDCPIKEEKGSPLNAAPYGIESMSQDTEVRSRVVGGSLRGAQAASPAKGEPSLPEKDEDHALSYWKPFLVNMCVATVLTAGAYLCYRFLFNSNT

RAW264.7 [5] = test: Antiinflammatory activity in mouse RAW264.7 cells assessed as inhibition of LPS-induced nitric oxide production at 20 uM after 24 hrs by Griess assay; format: functional; conditions: RAW264.7, 24 h
In short: (§3)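 RAW264.7 cells plated at 1.2 × 10^5/well in RPMI1640 and co-treated with compound and 1 μg/mL LPS for 24 h. Nitrite in medium read with Griess reagent (sulfanilamide/naphthylethylenediamine, phosphoric acid) after 15 min at 37 °C, absorbance 540 nm. […] Curcumin positive control.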

RAW264.7 [6] = test: Antiinflammatory activity in mouse RAW264.7 cells assessed as inhibition of LPS-induced nitric oxide production after 24 hrs by Griess assay; format: functional, cell-based; conditions: RAW264.7, 24 h; in short: as §3
RAW264.7 [7] = test: Antiinflammatory activity in mouse RAW264.7 cells assessed as inhibition of LPS-induced nitric oxide production at 10 uM after 24 hrs by Griess assay; format: functional; conditions: RAW264.7, 24 h; in short: as §3
SW480 [8] = test: Cytotoxicity against human SW480 cells assessed as reduction in cell viability after 24 hrs by MTS assay; format: functional, cell-based; conditions: SW480, 24 h
In short: (§4)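 Cells seeded at 5 × 10^3/well and cultured overnight, then exposed to compounds for 24 h. Viability read by MTS. Media: SW480 in RPMI1640, A549 in DMEM, MCF7 in MEM. […] Irinotecan positive control.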

A549 = test: Cytotoxicity against human A549 cells assessed as reduction in cell viability after 24 hrs by MTS assay; format: functional, cell-based; conditions: A549, 24 h; in short: as §4
HepG2 = test: Cytotoxicity against human HepG2 cells assessed as reduction in cell viability after 24 hrs by MTS assay; format: functional, cell-based; conditions: HepG2, 24 h; in short: as §4
MCF7 = test: Cytotoxicity against human MCF7 cells assessed as reduction in cell viability after 24 hrs by MTS assay; format: functional, cell-based; conditions: MCF7, 24 h; in short: as §4
[9] = target: T2, Tyrosinase (Homo sapiens) (UniProt P14679); test: Inhibition of tyrosinase (unknown origin) using L-tyrosine as substrate assessed as oxidation of L-tyrosine at 20 uM after 15 mins
T2 sequence (whole entry): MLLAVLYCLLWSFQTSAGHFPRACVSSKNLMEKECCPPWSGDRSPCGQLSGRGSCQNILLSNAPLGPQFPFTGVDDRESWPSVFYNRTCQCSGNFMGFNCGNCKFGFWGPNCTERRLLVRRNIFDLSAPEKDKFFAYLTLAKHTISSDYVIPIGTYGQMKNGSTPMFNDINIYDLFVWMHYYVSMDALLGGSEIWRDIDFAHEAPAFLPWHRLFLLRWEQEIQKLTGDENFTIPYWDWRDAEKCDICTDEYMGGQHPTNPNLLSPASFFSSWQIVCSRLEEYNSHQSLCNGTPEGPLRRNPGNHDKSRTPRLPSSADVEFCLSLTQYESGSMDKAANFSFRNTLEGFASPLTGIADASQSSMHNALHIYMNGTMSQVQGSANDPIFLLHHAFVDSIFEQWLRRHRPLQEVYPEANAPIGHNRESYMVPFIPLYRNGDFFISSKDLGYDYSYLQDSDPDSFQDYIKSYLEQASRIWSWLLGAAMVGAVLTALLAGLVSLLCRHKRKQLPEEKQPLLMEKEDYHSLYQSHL
In short: (§5)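 Tyrosinase at 333 U/mL (stock) in 45 mM sodium phosphate, pH 6.6, with 2 mM L-tyrosine (stock). Incubated 37 °C for 15 min; oxidation read at 492 nm. Screened at 20 μM; dose-response for IC50. Glyasperin C positive control.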

Tyrosinase = target: T3, Tyrosinase (Homo sapiens, UniProt P14679); test: Inhibition of tyrosinase (unknown origin) using L-tyrosine as substrate assessed as oxidation of L-tyrosine after 15 mins; in short: as §5
T3 sequence (P14679 whole entry): T2 sequence (whole entry)

[10] = target: T4, Nuclear factor erythroid 2-related factor 2 (Homo sapiens) (UniProt Q16236); test: Inhibition of NRF2 transcription in human HepG2C8 cells at 10 uM after 6 hrs by luciferase reporter gene assay relative to control; format: cell-based
T4 sequence (whole entry): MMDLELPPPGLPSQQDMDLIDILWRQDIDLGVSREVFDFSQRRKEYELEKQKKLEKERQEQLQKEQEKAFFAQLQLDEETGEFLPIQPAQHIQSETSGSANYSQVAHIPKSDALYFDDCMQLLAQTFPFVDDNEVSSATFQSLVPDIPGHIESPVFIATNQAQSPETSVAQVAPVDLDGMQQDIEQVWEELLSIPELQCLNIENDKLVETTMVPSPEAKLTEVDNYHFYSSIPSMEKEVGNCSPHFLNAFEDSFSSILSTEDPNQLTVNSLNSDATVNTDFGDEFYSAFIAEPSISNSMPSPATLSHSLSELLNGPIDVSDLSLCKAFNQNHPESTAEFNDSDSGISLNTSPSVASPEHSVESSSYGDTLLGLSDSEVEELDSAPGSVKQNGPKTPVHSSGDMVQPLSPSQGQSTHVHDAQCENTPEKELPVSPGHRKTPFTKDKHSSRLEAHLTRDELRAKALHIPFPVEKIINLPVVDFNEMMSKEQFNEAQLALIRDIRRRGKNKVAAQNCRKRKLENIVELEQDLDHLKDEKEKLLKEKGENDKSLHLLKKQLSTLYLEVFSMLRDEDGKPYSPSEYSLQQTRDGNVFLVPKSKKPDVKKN
In short: (§6)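 Luciferase reporter in HepG2C8 cells, which are HepG2 stably transfected with an Nrf2 luciferase reporter and grown in MEM. Screened at 10 μM, with dose-response over 2.5−40 μM. Activity expressed as fold of control. tBHQ positive control.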

[11] = target: T4, Nuclear factor erythroid 2-related factor 2 (Homo sapiens); test: Activation of NRF2 transcription in human HepG2C8 cells at 10 uM after 6 hrs by luciferase reporter gene assay relative to control; format: cell-based; in short: as §6
[12] = target: T4, Nuclear factor erythroid 2-related factor 2 (Homo sapiens); test: Activation of NRF2 transcription in human HepG2C8 cells at 100 uM after 6 hrs by luciferase reporter gene assay relative to control; format: cell-based
Acetylcholinesterase [13] = target: T5, Acetylcholinesterase (Homo sapiens, UniProt P22303); test: Inhibition AChE (unknown origin) using ATCI as substrate assessed as hydrolysis of ATCI at 25 uM measured every 1 min for 10 times
T5 sequence (P22303 whole entry): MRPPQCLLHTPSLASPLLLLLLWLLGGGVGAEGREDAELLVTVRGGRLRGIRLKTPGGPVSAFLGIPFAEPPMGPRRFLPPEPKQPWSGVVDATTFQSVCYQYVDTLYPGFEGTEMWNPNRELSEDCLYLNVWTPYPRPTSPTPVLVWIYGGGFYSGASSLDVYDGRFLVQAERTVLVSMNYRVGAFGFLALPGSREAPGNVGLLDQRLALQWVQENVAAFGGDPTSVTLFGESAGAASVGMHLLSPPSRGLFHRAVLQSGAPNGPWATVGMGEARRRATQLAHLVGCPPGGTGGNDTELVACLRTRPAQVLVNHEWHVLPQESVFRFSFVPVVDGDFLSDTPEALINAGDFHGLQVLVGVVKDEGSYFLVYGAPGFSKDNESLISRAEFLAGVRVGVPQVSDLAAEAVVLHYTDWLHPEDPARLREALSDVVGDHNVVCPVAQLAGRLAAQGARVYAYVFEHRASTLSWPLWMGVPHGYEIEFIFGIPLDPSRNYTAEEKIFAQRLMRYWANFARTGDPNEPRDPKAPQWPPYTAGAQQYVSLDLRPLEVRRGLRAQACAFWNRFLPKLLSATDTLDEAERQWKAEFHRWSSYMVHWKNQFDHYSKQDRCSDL
In short: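 Commercial AChE (added as 0.025 U/mL solution) in Tris-HCl (30 mM, pH 8.0) with DTNB (added as 0.26 mM) and ATCI substrate (added as 0.2 mM); 200 μL mixture at room temperature. Thiocholine release read at 405 nm every min, 10 reads; linear slope taken as rate. Screening at 25 μM; galanthamine positive control.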

Acetylcholinesterase [14] = target: T5, Acetylcholinesterase; test: Inhibition AChE (unknown origin) using ATCI as substrate assessed as hydrolysis of ATCI after 10 mins measured every 1 min for 10 times
MDCK = test: Cytotoxicity against MDCK cells after 36 hrs; format: cell-based, Canis lupus familiaris; conditions: dog

COc1ccc2c(c1)OC1C2COC2=CC(=O)CCC21O (configuration not stated)
inhibition (SW480 [1]): Dose-dependent effect
IC50 [2]: 16.9 µM
inhibition (SW480 [3]): > 30%
inhibition [4]: inactive

COc1cc(/C=C/C(=O)CC(=O)/C=C/c2ccc(O)c(OC)c2)ccc1O [CURCUMIN]
inhibition at 20 µM (RAW264.7 [5]): 53%
IC50 (RAW264.7 [6]): 19.1 µM
inhibition at 10 µM (RAW264.7 [7]): 12%

COc1c(-c2ccc(O)cc2)oc2cc(O)c(CC=C(C)C)c(O)c2c1=O
IC50 (SW480 [8]): 16.1 µM
IC50 (A549): 23.1 µM
IC50 (HepG2): 10.8 µM
IC50 (MCF7): 7.3 µM
inhibition [4]: 52%

COc1c(CC=C(C)C)c(O)cc2c1C[C@H](c1ccc(O)cc1O)CO2 [GLYASPERIN C]
inhibition [9]: > 95%
IC50 (Tyrosinase): 0.177 µM

COc1c2c(cc3c1CCC(C)(C)O3)OC[C@@H](c1ccc(O)c(CCC(C)(C)O)c1O)C2
inhibition [10]: 76%

COc1c(-c2ccc(O)c(CC=C(C)C)c2)oc2cc(O)cc(O)c2c1=O
IC50 (RAW264.7 [6]): 12.1 µM
inhibition [4]: 85%
inhibition at 10 µM (RAW264.7 [7]): > 50%

O=c1c(O)c(-c2ccc(O)cc2)oc2cc(O)cc(O)c12 [KAEMPFEROL]
inhibition [9]: > 95%
IC50 (Tyrosinase): 1 µM

CC(C)(C)c1cc(O)ccc1O
fold change (FC) [11]: 1.51
fold change (FC) [12]: 4.34

CCc1c2c(nc3ccc(OC(=O)N4CCC(N5CCCCC5)CC4)cc13)-c1cc3c(c(=O)n1C2)COC(=O)[C@]3(O)CC [IRINOTECAN]
IC50 (SW480 [8]): 1.4 µM
IC50 (A549): 0.8 µM
IC50 (HepG2): 0.9 µM
IC50 (MCF7): 0.5 µM

COc1cc2c(c(OC)c1CC=C(C)C)C1c3ccc(O)cc3OC1(O)CO2 (configuration not stated)
inhibition (SW480 [1]): Dose-dependent effect
IC50 [2]: 24.6 µM
inhibition (SW480 [3]): > 30%

COc1c(CC=C(C)C)c(O)cc2c1C[C@H](c1ccc(O)c(CC=C(C)C)c1O)CO2 [LICORICIDIN]
IC50 (SW480 [8]): 7.1 µM
IC50 (A549): 6.9 µM
IC50 (HepG2): 0.3 µM
IC50 (MCF7): 5.2 µM
inhibition (Acetylcholinesterase [13]): 82%
inhibition [4]: > 95%
IC50 (Acetylcholinesterase [14]): 15.5 µM
Activity (MDCK): Toxic
